Values without a mark were called inactive. Inconclusive results are not listed. Activity calls are given as the source filed them.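 How the source made its calls, unless noted: active means viability at or below 27.92% in each of two runs, the all-compound median minus 4 SD; inconclusive means no clear call, values can overlap the other calls; inactive means the rest.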
How the values were obtained:
[1] = S. cerevisiae growth inhibition in permissive medium (OD615), pilot counter-assay for S. cerevisiae lifespan shortening project, permissive growth control (AID 705;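 active means growth inhibition above 25% in both replicates, a cutoff set 3 SD above the mean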); conditions: OD615, 24 h, at 10 µM, stronger effect = higher value
Summary of the method: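 System: S. cerevisiae with engineered DeaD lifespan system. Medium: SC raffinose/galactose permissive medium. Doses: single compound dose of 10 µM, 0.25% DMSO final. Schedule: 24 h exposure, 30 °C. Measured by: OD615 turbidity read. Read-out: growth inhibition.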

[2] = S. cerevisiae growth inhibition in restrictive medium, OD615, pilot screen, restrictive growth control, yeast lifespan reduction project (AID 706;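 active means growth inhibition above a set limit, 3 SD over mean compound inhibition, in both replicates, cut at about 43% in these data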;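 further: modified DeaD lifespan yeast strain shifted to restrictive glucose medium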); conditions: OD615, 48 h, at 10 µM, stronger effect = higher value
Summary of the method: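 Assay system – genetically modified Saccharomyces cerevisiae, DeaD replicative lifespan assay strain · Medium – CSMM-D glucose medium · Doses – 10 µM compound, 0.25% DMSO · Times – 4 h pre-incubation, 48 h exposure at 30 °C · Signal – optical density at 615 nm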

[3] = doxorubicin toxicity protection in MRP-1 cells – H69AR cells, CellTiter-Glo, duplicate, MRP-1 activator project, pilot screen (AID 807;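 active means viability increase at or above a cutoff of the median across tested compounds plus 3 SD, cut at about 8.5% in these data, passing the limit was not always enough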;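 further: compound pretreatment 18-22 h then 72 h combined with doxorubicin; 0% = doxorubicin alone and 100% = vehicle without doxorubicin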); conditions: H69AR viability with doxorubicin, CellTiter-Glo luminescence; at 10 µM; stronger effect = higher value
[4] = viability of HCT116 without oncogenic beta-catenin – human colon tumor cells, pilot screen (AID 823;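 active means cell viability at or below a set limit in both duplicate runs, the limit being the all-compound median minus 4 SD, cut at about 23% in these data, passing the limit was not always enough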;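 further: 0% = wells killed by 20 µM Hyamine and 100% = untreated DMSO cell wells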); conditions: HCT116 beta-catenin knockout viability, CellTiter-Glo, 60 h; at 10 µM; stronger effect = lower value
[5] = viability of PTEN-null HCT116 cells – cell-based, HCT116 clonal line, CellTiter-Glo, pilot screen (AID 824); conditions: HCT116 PTEN-deleted viability, 60 h, at 10 µM, stronger effect = lower value;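 further: 0% = 20 µM Hyamine control and 100% = vehicle cell control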
[6] = RAM pathway blockade in budding yeast – dse1pr::URA3 reporter, 5-FOA selection, pilot screen (AID 869;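 active means inhibition over a set limit, the all-compound mean plus 3 SD, in both replicate runs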;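 further: 0% = DMSO wells with no growth and 100% = 10 µM 1-NA-PP1 with full growth; RAM network block rescues cells from 5-FOA so hits raise OD615 growth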); conditions: S. cerevisiae dse1pr::URA3 5-FOA growth, OD615, 2 d; at 10 µM; stronger effect = higher value; strain carries analog-sensitive mutant Cbk1 kinase
[7] = RAM signaling pathway blockade in yeast – S. cerevisiae, Pdr1DBD-CYC8 efflux-inhibited sensitized strain, primary screen (AID 1298;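 active means RAM network inhibition above 8.4% in each of two replicates, 3 SD over the compound average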;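 further: 0% = DMSO untreated cells without growth and 100% = 10 µM 1-NA-PP1 full growth; higher means more yeast growth rescued from 5-FOA killing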); conditions: S. cerevisiae cbk1-as DSE1-URA3 strain, 5-FOA growth OD615, 2 d; at 50 µM; stronger effect = higher value

| Compound | growth inhibition [1] | growth inhibition [2] | viability increase [3] | viability [4] | viability [5] | inhibition [6] | RAM network inhibition [7] |
| --- | --- | --- | --- | --- | --- | --- | --- |
| COc1ccc(CN2CCCCC2c2cccnc2)c(OC)c1C (stereo not given) | -1.37% | 0.92% | -2.86% | 92.1% | 99% | 1.25% | 1.37% |
| CC(=O)Nc1ccc(S(=O)(=O)NC2=NCN(CCOC(=O)c3ccccc3)CN2)cc1 | -3.64% | 5.12% | -1.37% | 92.7% | 93.6% | 1.29% | 1.02% |
| C=CCOC(=O)CCP(=O)(CCC(=O)OCC=C)c1ccccc1 | 5.05% | 1.05% | -1.13% | 96.5% | 98.8% | -0.22% | -1.29% |
| N#CC1=C2SCN(Cc3ccccc3)CN2C(=O)CC1c1cccs1 (stereo not given) | 9.16% | 30.2% | -2.91% | 94.3% | 86% | 0.535% | 4.04% |
| O=C(Cn1cnc2c(nnn2-c2ccccc2)c1=O)N1CCC(Cc2ccccc2)CC1 | 7.29% | 9.16% | -1.56% | 91.4% | 85.3% | 2.19% | 7.33% |
| CCC1CCCCN1C(=O)CSc1nnc(-c2cccc(Cl)c2)o1 (stereo not given) | 8.15% | 46.1% (active) | -3.24% | 86.8% | 91.5% | 1.4% | 1.06% |
| CCN(CC)S(=O)(=O)c1cccc(-c2nnc(SCc3nnc(-c4cccs4)o3)n2N)c1 | 5.53% | 46.4% (active) | 0.28% | 86.5% | 92.5% | 1.85% | 3.12% |
| COc1cccc(-c2nc(CS(=O)(=O)CC(=O)N3CCN(C4CCCCC4)CC3)c(C)o2)c1 | 1.34% | -1.93% | -2.59% | 86.4% | 100% | 0.41% | 3.35% |
| COc1ccc(Cn2c(=O)[nH]c3cc(C(=O)NCCCN4CCCCC4)ccc3c2=O)cc1 | -4.93% | -8.5% | -2.31% | 74.5% | 77.4% | 0.53% | 4.83% |
| O=C(c1ccc(CNc2c(N3CCOCC3)c(=O)c2=O)cc1)N1CC=C(c2ccccc2)CC1 | -1.62% | -7.31% | -0.15% | 95.3% | 94.8% | 2.02% | 6.56% |
| Cc1ccc2c(c1)c1cccc3c1n2CCN3CCC(N)=O | 4.29% | 6.53% | 1.41% | 87.4% | 87.2% | 3.32% | 9.34% |
| CCCC(=O)C1=C(O)C(C(=O)OC)C(C)(C)CC1=Nc1ccncc1 (stereo not given) | 0.755% | 9.75% | -2.84% | 96.7% | 94.6% | 0.73% | 0.11% |
| Cc1ccc(C)c2[nH]c(=O)c(CCNC(=O)CC(C)C)cc12 | -2.83% | -10.7% | -1.74% | 103% | 108% | 1.75% | 8.88% |
| COCC(=O)NCCc1nc2ccccc2[nH]1 | -0.385% | 1.45% | -2.27% | 98.7% | 99.1% | -0.325% | 0.89% |
| CCn1c(=NC(=O)CSC(C)=O)sc2cc(OC)ccc21 | -22.8% | 7.25% | -5.19% | 64.1% | 77.2% | 1.25% | 2.46% |

Reference: PubChem BioAssay
